Structures are written as SMILES.

Assay [1] addresses 5-hydroxytryptamine receptor 4 (Rattus norvegicus, UniProt Q62758). Nature of the assay: In vitro affinity at serotonergic 5-hydroxytryptamine 4 receptor by radioligand binding assay using [3H]GR-113808 in rat striatum membranes. It counts as cell membranes.
The target of assay [2] is T1, Serotonin 3 (5-HT3) receptor (Rattus norvegicus, UniProt P35563+Q9JJ16).
T1 sequence (P35563 whole entry): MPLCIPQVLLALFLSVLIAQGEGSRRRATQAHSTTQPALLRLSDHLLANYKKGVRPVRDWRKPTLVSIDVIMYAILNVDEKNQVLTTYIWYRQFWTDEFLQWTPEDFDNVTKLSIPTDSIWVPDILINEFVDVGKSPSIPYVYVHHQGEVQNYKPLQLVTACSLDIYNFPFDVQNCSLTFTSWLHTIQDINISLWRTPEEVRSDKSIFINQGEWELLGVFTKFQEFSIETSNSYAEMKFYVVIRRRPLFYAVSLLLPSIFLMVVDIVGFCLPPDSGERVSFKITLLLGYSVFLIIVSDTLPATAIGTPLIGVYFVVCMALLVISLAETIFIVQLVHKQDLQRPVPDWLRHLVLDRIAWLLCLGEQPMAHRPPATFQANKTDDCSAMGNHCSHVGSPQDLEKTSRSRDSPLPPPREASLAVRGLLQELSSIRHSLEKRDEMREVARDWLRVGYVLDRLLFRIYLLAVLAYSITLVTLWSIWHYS
T1 sequence (Q9JJ16 whole entry): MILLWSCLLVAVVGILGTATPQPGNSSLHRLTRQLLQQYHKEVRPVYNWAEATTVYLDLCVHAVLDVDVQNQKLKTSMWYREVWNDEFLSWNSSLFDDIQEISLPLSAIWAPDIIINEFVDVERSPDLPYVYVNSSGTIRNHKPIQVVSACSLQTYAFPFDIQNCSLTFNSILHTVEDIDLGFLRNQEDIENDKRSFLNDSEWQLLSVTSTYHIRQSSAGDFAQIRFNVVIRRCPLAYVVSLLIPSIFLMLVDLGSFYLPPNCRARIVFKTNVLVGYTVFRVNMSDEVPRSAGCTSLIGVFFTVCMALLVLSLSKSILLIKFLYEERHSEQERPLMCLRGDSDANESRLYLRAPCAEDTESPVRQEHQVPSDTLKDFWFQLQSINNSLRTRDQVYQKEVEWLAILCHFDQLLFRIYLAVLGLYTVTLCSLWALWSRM
Briefly: In vitro affinity at serotonergic 5-hydroxytryptamine 3 receptor by radioligand binding assay, using [3H]-LY 278584 in rat cerebral cortex membranes. It counts as cell membranes. In outline:
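Rat cerebral cortex membranes prepared in 0.32 M sucrose, then washed in 50 mM Tris-HCl pH 7.4 and preincubated at 37 °C for 10 min. About 2 mg/mL protein incubated 30 min at 25 °C with 0.7 nM [3H]LY 278584 and six competitor concentrations. Buffer contained pargyline, ascorbate and CaCl2. Nonspecific binding defined with 10 μM 5-HT. Triplicates, filtration, scintillation counting. Ki from IC50 via Cheng–Prusoff, means of 2–4 assays.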

The species named for assay [3] is Cavia porcellus. Briefly: Single-point analysis using 5(10e-9) M concentration of the antagonist (pA2= -log([B]/concentration ratio-1); [B] =concentration of the antagonist). It counts as functional. The note with it: read-out: pA2 (converted). Summed up: (§1)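 Ileal strip preparation with methysergide 10^-6 M present. Paired noncumulative 5-HT curves are run, with the antagonist at 5×10^-9 M added 30 min before the second curve. The concentration ratio is taken at the 5-HT level giving 50% of the control maximum in the ≥10^-6 M phase. Single-point pA2 = −log([B]/(CR−1)) (Furchgott).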

Assay [4] concerns the target Serotonin 3 (5-HT3) receptor (Homo sapiens) (UniProt P46098+A5X5Y0+O95264+Q70Z44+Q8WXA8). The note with it: Cavia porcellus; Ileum.
The species entered for assay [5] is Cavia porcellus. Briefly: Single-point analysis using 5(10e-9) M concentration of the antagonist (pA2= -log([B]/concentration ratio-1); [B] =concentration of the antagonist). The note with it: read-out: pA2 (converted). It counts as functional. Summed up:
as §1

Assay [6] deals with T1, Serotonin 3 (5-HT3) receptor. Nature of the assay: Compound was evaluated for its in vitro affinity at serotonergic 5-hydroxytryptamine 3 receptor by radioligand binding assay, using [3H]-LY 278584 in rat cerebral cortex membranes. It counts as cell membranes.

5-hydroxytryptamine receptor 4, sequence (Q62758 whole entry): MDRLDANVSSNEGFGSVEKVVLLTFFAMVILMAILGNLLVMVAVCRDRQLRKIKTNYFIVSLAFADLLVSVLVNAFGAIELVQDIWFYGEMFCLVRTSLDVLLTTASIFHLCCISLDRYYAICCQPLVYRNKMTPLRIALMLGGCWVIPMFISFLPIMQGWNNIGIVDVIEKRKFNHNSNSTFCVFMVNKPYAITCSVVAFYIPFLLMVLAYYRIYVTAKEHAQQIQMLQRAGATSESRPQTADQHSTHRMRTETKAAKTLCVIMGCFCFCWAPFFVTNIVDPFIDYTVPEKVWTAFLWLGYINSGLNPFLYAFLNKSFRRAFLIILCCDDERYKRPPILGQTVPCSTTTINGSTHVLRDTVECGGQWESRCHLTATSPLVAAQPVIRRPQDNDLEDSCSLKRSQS

With `Nc1c(Br)cc(C(=O)NC2CN3CCC2CC3)c2[nH]cnc12` (stereo not given), the values for the Ki in assay [1] and in assay [2] were 227 nM and 0.42 nM, respectively.
For the compound `CCC1CCN(C)C[C@H]1NC(=O)c1cccc2[nH]cnc12` (stereo not given in full), in the assay filed under Cavia porcellus [3], the Kb is 0.251 nM. Further, the Ki (commonly the equilibrium dissociation constant of an inhibitor or competing ligand from its target) was > 1000 nM in assay [1] and 2.6 nM in assay [2].
In the case of `O=C(NC1CN2CCC1CC2)c1cc(Cl)c([N+](=O)[O-])c2nc[nH]c12` (stereo not given), the Ki in assay [1] was > 1000 nM; in assay [2] it was 5.2 nM.
For the compound `O=C(NC1CN2CCC1CC2)c1cc(Br)c([N+](=O)[O-])c2nc[nH]c12` (stereo not given), the inhibitory constant (Ki) in assay [1] is > 10000 nM; in assay [2], 8.8 nM.
The matching figures for `Nc1ccc(C(=O)NC2CN3CCC2CC3)c2[nH]cnc12` (stereo not given): 779 nM and 2.4 nM.
With `CN1C2CCCC1CC(OC(=O)c1cc(Cl)cc3[nH]cnc13)C2` (stereo not given), in assay [2], the Ki was 88.7 nM. This lies in the double-digit nanomolar range.
Take `O=C(NC1CN2CCC1CC2)c1cc(Br)cc2nc[nH]c12` (stereo not given): the Ki came to 168 nM in assay [1] and 0.29 nM in assay [2].
Regarding `Cc1nccn1CC1CCc2c(c3ccccc3n2C)C1=O` (stereo not given) [ONDANSETRON], the ED50 in assay [4] was determined as 43000 nM. In addition, in the assay filed under Cavia porcellus [5], the Kb is 0.126 nM.
As for `CN1C2CCCC1CC(NC(=O)c1cccc3[nH]cnc13)C2` (stereo not given), the Ki in assay [1] was > 10000 nM; in assay [2], 230 nM.
The matching figures for `CN1C2CCC1CC(NC(=O)c1cc(Cl)cc3nc[nH]c13)C2` (stereo not given): 319 nM and 16.6 nM.
Consider `O=C(N[C@@H]1CN2CCC1CC2)c1cc(Cl)cc2nc[nH]c12`, for which the Kb in the assay listed under Cavia porcellus [3] was 0.126 nM. The inhibitory constant (Ki) was > 10000 nM in assay [1] and 0.13 nM in assay [2]. The compound further displayed an ED50 in assay [4] of 17000 nM.
`CN1C2CCC1CC(OC(=O)c1cccc3[nH]cnc13)C2` (stereo in doubt; 23): the Ki in assay [1] is > 10000 nM; in assay [6], > 1000 nM.
As to `O=C(N[C@H]1CN2CCC1CC2)c1cc(Cl)cc2nc[nH]c12`, the Ki was found to be 205 nM in assay [1] and 0.76 nM in assay [2].
For the compound `CCC1CCN(C)C[C@@H]1NC(=O)c1cccc2nc[nH]c12` (stereo not given in full), the Ki is > 10000 nM in assay [1] and 38.3 nM in assay [2].
For `Nc1c(Cl)cc(C(=O)NC2CN3CCC2CC3)c2[nH]cnc12` (stereo not given), in that order: 187 nM and 0.24 nM.
For `CN1C2CCCC1CC(NC(=O)c1cc(Cl)cc3nc[nH]c13)C2` (stereo not given), in that order: > 1000 nM and 83 nM.
With `O=C(N[C@H]1CN2CCC1CC2)c1cc(Br)cc2nc[nH]c12`, the Ki in assay [1] was determined as 270 nM; in assay [2], 3.4 nM.
The matching figures for `CN1C2CCC1CC(OC(=O)c1cc(Cl)cc3[nH]cnc13)C2` (stereo not given): 356 nM and 61.2 nM.
Consider `O=C(N[C@@H]1CN2CCC1CC2)c1cc(Br)cc2nc[nH]c12`, for which the Ki in assay [1] worked out at 38.3 nM; in assay [2] it was 0.28 nM.
On to `CN1C2CCCC1CC(OC(=O)c1cccc3nc[nH]c13)C2` (stereo not given), for which, in assay [6], the affinity, expressed as Ki, was 678 nM. In other words, the sub-micromolar range.
Take `CN1C2CCC1CC(NC(=O)c1cccc3[nH]cnc13)C2` (stereo not given): the values for the Ki in assay [1] and in assay [2] were > 10000 nM and 118 nM, respectively.
As to `CN1C2CCC1CC(OC(=O)c1cccc3[nH]cnc13)C2` (stereo in doubt; 24), the Ki in assay [1] was > 10000 nM; in assay [6], > 1000 nM.
For `O=C(N[C@@H]1CN2CCC1CC2)c1cc(Cl)c([N+](=O)[O-])c2nc[nH]c12`, in the assay listed under Cavia porcellus [3], the Kb is 0.794 nM. Besides, the Ki is > 1000 nM in assay [1] and 1.7 nM in assay [2]. This compound also registered an ED50 in assay [4] of 68000 nM.
Regarding `CN1C2CCCC1CC(NC(=O)c1nn(C)c3ccccc13)C2` (stereo not given) [GRANISETRON], the Ki in assay [1] is > 1000 nM.

Values taken from ChEMBL document CHEMBL1132491, “Benzimidazole derivatives. 2. Synthesis and structure-activity relationships of new azabicyclic benzimidazole-4-carboxylic acid derivatives with affinity for serotoninergic 5-HT(3) receptors” (J Med Chem, 1999).
